Data from ChEMBL document CHEMBL1132240, “Design and synthesis of modified quinolones as antitumoral acridones” (J Med Chem, 1999).

Experiments:
[1] = tested on: P388; assay: Cytotoxic activity Murine Lymphocytic Leukemia P388 Concentration of agent required to reduce cell viability by 90%; format: functional; conditions: Mus musculus
In short: (§1)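 Modified MTT assay. Cells seeded per well with graded drug: CHO 2.5 × 10^3, B16 5 × 10^3, P388 and LLC 10^4, HL-60 and LoVo 5 × 10^4. After 68 h, MTT (2.5 mg/mL) added for 4 h at 37 °C. Formazan dissolved in DMSO and A550 read. Inhibition taken as fractional A550 decrease vs control. IC50/IC90 from Chou's median-effect equation.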

[2] = tested on: P388; assay: Cytotoxic activity against Murine Lymphocytic Leukemia P388 Concentration of agent required to reduce cell viability by 50%; format: functional, cell-based; conditions: Mus musculus; in short: as §1
[3] = tested on: HL-60; assay: Cytotoxic activity against Human promyelocytic Leukemia HL-60 Concentration of agent required to reduce cell viability by 90%; format: functional; in short: as §1
[4] = tested on: HL-60; assay: Cytotoxic activity against Human promyelocytic Leukemia HL-60 Concentration of agent required to reduce cell viability by 50%; format: functional, cell-based; in short: as §1
[5] = tested on: HL-60; assay: Cytotoxic activity against human promyelocytic leukemia HL-60 concentration of agent required to reduce cell viability by 50%; format: functional, cell-based; in short: as §1
[6] = tested on: P388; assay: Cytotoxic activity against murine lymphocytic leukemia P388 concentration of agent required to reduce cell viability by 50%; format: functional, cell-based; conditions: Mus musculus; in short: as §1
[7] = tested on: P388; assay: Cytotoxic activity against murine lymphocytic leukemia P388 concentration of agent required to reduce cell viability by 90%; format: functional; conditions: Mus musculus; in short: as §1
[8] = tested on: HL-60; assay: Cytotoxic activity against human promyelocytic leukemia HL-60 concentration of agent required to reduce cell viability by 90%; format: functional; in short: as §1
[9] = tested on: LoVo; assay: Cytotoxic activity against solid tumor, LoVo, (human colon adenocarcinoma) Concentration of agent required to reduce cell viability by 50%; format: functional, cell-based; in short: as §1
[10] = tested on: Lewis lung carcinoma cell line; assay: Cytotoxic activity against solid tumor LLC(Lewis lung carcinoma), concentration of agent required to reduce cell viability by 90%; format: functional; conditions: Mus musculus; in short: as §1
[11] = tested on: Lewis lung carcinoma cell line; assay: Cytotoxic activity against solid tumor LLC(Lewis lung carcinoma), concentration of agent required to reduce cell viability by 50%; format: functional, cell-based; conditions: Mus musculus; in short: as §1
[12] = tested on: CHO; assay: Cytotoxic activity against solid tumor, CHO (Chinese hamster ovaric carcinoma) Concentration of agent required to reduce cell viability by 90%; format: functional; conditions: Cricetulus griseus; in short: as §1
[13] = tested on: B16; assay: Cytotoxic activity against solid tumor, B16 (murine melanoma) Concentration of agent required to reduce cell viability by 50%; format: functional, cell-based; conditions: Mus musculus; in short: as §1
[14] = tested on: LoVo; assay: Cytotoxic activity against solid tumor, LoVo, (human colon adenocarcinoma) Concentration of agent required to reduce cell viability by 90%; format: functional; in short: as §1
[15] = tested on: CHO; assay: Cytotoxic activity against solid tumor, CHO (Chinese hamster ovaric carcinoma) Concentration of agent required to reduce cell viability by 50%; format: functional, cell-based; conditions: Cricetulus griseus; in short: as §1
[16] = tested on: B16; assay: Cytotoxic activity against solid tumor, B16 (murine melanoma) Concentration of agent required to reduce cell viability by 90%; format: functional; conditions: Mus musculus; in short: as §1
[17] = tested on: HL-60; assay: Relative cytotoxicity against Human promyelocytic Leukemia(HL-60) cells; Value is in range, activity expressed as IC90; format: functional
In short: (§2)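 Second-stage assay on HL-60 (5 × 10^4/well) and soybean-agglutinin-negative mononuclear marrow cells (5 × 10^5/well) from six healthy donors. Four wells per concentration, 48 h at 37 °C, then [125I]iododeoxyuridine plus fluorodeoxyuridine for 18 h. Inhibition from fractional uptake decrease; IC50/IC90 by median-effect equation. Ranges are antilog(mean log ± 2SD); ratios use mean antilogs.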

[18] = Ratio of antilog(mean log IC50 in bone marrow sample) and antolog(mean log IC50) in HL-60); format: functional; in short: as §2
[19] = Ratio of antilog(mean log IC50 in bone marrow sample) and antolog(mean log IC90) in HL-60); format: functional; in short: as §2
[20] = species: Homo sapiens; assay: Relative cytotoxicity against Human bone marrow samples; Value is in range, activity expressed as IC50; format: functional; in short: as §2
[21] = species: Homo sapiens; assay: Relative cytotoxicity against Human bone marrow samples; Value is in range, activity expressed as IC90; format: functional; in short: as §2
[22] = Ratio of antilog(mean log IC90 in bone marrow sample) and antolog(mean log IC90) in HL-60); format: functional; in short: as §2
[23] = tested on: HL-60; assay: Relative cytotoxicity against Human promyelocytic Leukemia(HL-60) cells; Value is in range, activity expressed as IC50; format: functional, cell-based; in short: as §2

CCn1c2cc(N3CCSCC3)c(N)cc2c(=O)c2c(O)cc(O)cc21
IC90 [1]: > 100 µM
IC50 [2]: > 100 µM

CCN(CC)CCn1c2cc(O)c(N)cc2c(=O)c2c(O)cc(O)cc21
IC90 [1]: 56 µM
IC90 [3]: > 100 µM
IC50 [2]: 26 µM
IC50 [4]: > 100 µM

CCn1c2cc(Cl)c(N)cc2c(=O)c2c(OC)cc(OC)cc21
IC50 [5]: 16 µM
IC50 [6]: 14 µM
IC90 [7]: 33 µM
IC90 [8]: 62 µM

COc1cc(O)c2c(=O)c3cc(N)c(N4CCN(C)CC4)cc3n(C)c2c1
IC50 [5]: 23 µM
IC50 [6]: 3.4 µM
IC90 [7]: 6.8 µM
IC90 [8]: 33 µM

CCn1c2cc(N3CCCC3)c(N)cc2c(=O)c2c(O)cc(O)cc21
IC90 [1]: > 100 µM
IC50 [2]: > 100 µM

CCn1c2cc(Cl)c(N)cc2c(=O)c2c(O)cc(OC)cc21
IC50 [6]: 16 µM
IC90 [7]: > 100 µM

CCn1c2cc(N3CC(C)NC(C)C3)c(N)cc2c(=O)c2c(O)cc(O)cc21 (centres undefined)
IC90 [1]: 18 µM
IC50 [9]: 21 µM
IC90 [10]: 43 µM
IC50 [11]: 29 µM
IC90 [3]: 32 µM
IC90 [12]: 38 µM
IC50 [13]: 22 µM
IC90 [14]: 37 µM
IC50 [15]: 12 µM
IC50 [2]: 6.2 µM
IC50 [4]: 21 µM
IC90 [16]: 32 µM

CCn1c2cc(Cl)ccc2c(=O)c2c(O)cc(O)cc21
IC90 [1]: > 100 µM
IC90 [3]: > 100 µM
IC50 [2]: > 100 µM
IC50 [4]: > 100 µM

CN1CCN(c2cc3nc4cc(O)cc(O)c4c(O)c3cc2N)CC1
IC90 [1]: > 100 µM
IC90 [3]: > 100 µM
IC50 [2]: 57 µM
IC50 [4]: > 100 µM

CCN(CC)CCn1c2cc(Cl)c(N)cc2c(=O)c2c(OC)cc(OC)cc21
IC50 [5]: 8.6 µM
IC50 [6]: 4.3 µM
IC90 [7]: 14 µM
IC90 [8]: 29 µM

CCN(CC)CCn1c2cc(N3CCN(C)CC3)c(N)cc2c(=O)c2c(O)cc(O)cc21
IC90 [1]: 13 µM
IC50 [9]: 17 µM
IC90 [10]: 35 µM
IC50 [11]: 24 µM
IC90 [3]: 19 µM
IC90 [12]: 16 µM
IC50 [13]: 16 µM
IC90 [14]: 21 µM
IC50 [15]: 7.1 µM
IC50 [2]: 7.2 µM
IC50 [4]: 11 µM
IC90 [16]: 23 µM

CCn1c2cc(N3CCC(O)CC3)c(N)cc2c(=O)c2c(O)cc(O)cc21
IC90 [17]: 11.7 µM
IC90 [1]: 9.4 µM
Ratio [18]: 0.4
Ratio [19]: 0.2
IC50 [20]: 1.8 µM
IC90 [3]: 9.2 µM
IC90 [12]: 38 µM
IC90 [21]: 15.9 µM
IC50 [13]: 26 µM
Ratio [22]: 1.5
IC50 [15]: 9.9 µM
IC50 [2]: 3.4 µM
IC50 [23]: 6.64 µM
IC50 [4]: 5.4 µM
IC90 [16]: > 50 µM
